Two compounds from ChEMBL document CHEMBL1153610, “Synthesis and antiprotozoal activities of dicationic bis(phenoxymethyl)benzenes, bis(phenoxymethyl)naphthalenes, and bis(benzyloxy)naphthalenes” (Eur J Med Chem, 2009) can be followed below.

As usually defined, the IC50 is the point on the concentration scale where inhibition reaches its midpoint. High values mean a need for much substance, low ones inhibition by little substance.

The source made the active and inactive calls. No cut-off for these calls is given here.

The test system of data set [1] is Trypanosoma brucei rhodesiense. Put plainly: Antitrypanosomal activity against Trypanosoma brucei rhodesiense STIB900 infected NMRI mouse assessed mean survival time at 4 mg/kg, ip dosed for 4 days. Particulars: route intraperitoneal. In kind it is functional.
A short description of data set [2]: Selectivity index, ratio of IC50 for rat L6 cells to IC50 for Trypanosoma brucei rhodesiense STIB900. In kind it is toxicity, cell-based. Particulars: read-out: Ratio IC50.
For data set [3], the system named is Trypanosoma brucei rhodesiense. Briefly: Antitrypanosomal activity against Trypanosoma brucei rhodesiense STIB900 infected NMRI mouse assessed as infection cure rate at 4 mg/kg, ip dosed for 4 days. In kind it is functional, organism-based. Details: dose 4 mg/kg.
For data set [4], the system named is Trypanosoma brucei rhodesiense. Put plainly: Antitrypanosomal activity against Trypanosoma brucei rhodesiense STIB900 infected NMRI mouse assessed mean survival time at 10 mg/kg, ip dosed for 4 days. It counts as functional. Particulars: route intraperitoneal.
Data set [5] has as its system Trypanosoma brucei rhodesiense. Put plainly: Antitrypanosomal activity against Trypanosoma brucei rhodesiense STIB900 infected NMRI mouse assessed as infection cure rate at 10 mg/kg, ip dosed for 4 days. In kind it is functional, organism-based. Details: dose 10 mg/kg. An outline of the steps: (§1)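 Mice infected with T. b. rhodesiense STIB900 were dosed intraperitoneally once daily for 4 days. Outcome was scored as cured/infected animals out of groups of four, plus mean survival days post infection for mice showing parasitemia relapse.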

In data set [6] the test system is Trypanosoma brucei rhodesiense. Briefly: Antitrypanosomal activity against Trypanosoma brucei rhodesiense STIB900 infected NMRI mouse assessed mean survival time at 5 mg/kg, ip dosed for 4 days. In kind it is functional. Particulars: route intraperitoneal.
The subject of data set [7] is Trypanosoma brucei rhodesiense. Briefly: Antitrypanosomal activity against Trypanosoma brucei rhodesiense STIB900 infected NMRI mouse assessed as infection cure rate at 5 mg/kg, ip dosed for 4 days. In kind it is functional, organism-based. Details: dose 5 mg/kg. The procedure, abridged: as §1
Data set [8] concerns Trypanosoma brucei rhodesiense. Briefly: Antitrypanosomal activity against Trypanosoma brucei rhodesiense STIB900. It counts as functional, organism-based.
The subject of a further data set is Leishmania donovani. Briefly: Antileishmanial activity against Leishmania donovani MHOM/SD/62/1S-CL2D amastigotes. It counts as functional, organism-based. The procedure, abridged: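 IC50 taken as the average of duplicate determinations against L. donovani.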
The nature of data set [9]: Selectivity index, ratio of IC50 for rat L6 cells to IC50 for chloroquine-resistant Plasmodium falciparum K1. It counts as toxicity, cell-based. Particulars: read-out: Ratio IC50.
Data set [10] can be described thus: Selectivity index, ratio of IC50 for rat L6 cells to IC50 for Leishmania donovani MHOM/SD/62/1S-CL2D amastigotes. In kind it is toxicity, cell-based. Particulars: read-out: Ratio IC50.
Another data set has as its system L6. Put plainly: Cytotoxicity against rat L6 cells. In kind it is cell-based. The procedure, abridged: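 Rat L6 myoblasts served as the cytotoxicity measure. IC50 is the average of duplicate determinations.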
The test system of the next data set is Plasmodium falciparum. Briefly: Antimalarial activity against chloroquine-resistant Plasmodium falciparum K1. In kind it is functional, organism-based.

`Nc1nc(N)nc(Nc2ccc([As]3SCC(CO)S3)cc2)n1` (centres undefined) [MELARSOPROL] yielded a Survival in [1] of over 60 days. In addition, the selectivity ratio in data set [2] worked out at 1220. For the same compound, the outcome in data set [3] was Active.
Regarding `CC(C)NC(=N)c1ccc(OCc2cccc(COc3ccc(C(=N)NC(C)C)cc3)c2)cc1`, the results for the Survival in data set [4] and in [6] were over 60 days and over 51.5 days, respectively. Besides, the result in data set [5] and in data set [7] was Active. The concentration for half-maximal inhibition (IC50) was 68 nM in data set [8], 7.27 µM in the data set on Leishmania donovani, over 169 µM in the data set on L6 and 3.6 nM in the data set on Plasmodium falciparum. Further, the selectivity ratio is over 2490 in data set [2], over 46900 in data set [9] and over 23.2 in [10].
